# Measured values from different studies.
# Lines come from different studies, so protocols differ.
# Target: Cholinesterase (BCHE, Homo sapiens, UniProt P06276)
# Effect on: enzyme activity
# Action: inhibitor
SMILES,technique,medium,pH,IC50
C=CCn1c2cc(OC(=O)CCCCN3CCN(Cc4ccc(C)cc4)CC3)ccc2c2ccnc(C)c21,Ellman,,,581 nM
CC(=O)n1ccc(=O)[nH]c1=O,Ellman,,,270 nM
C=CCn1c2cc(OC(=O)CCCN3CCN(Cc4ccccc4)CC3)ccc2c2ccnc(C)c21,Ellman,,,163 nM
CC(C)(C)c1ccc(OP(=O)(Oc2ccc(C(C)(C)C)cc2)Oc2ccc(C(C)(C)C)cc2)cc1,,liver microsomes,,> 20 µg/mL
Cc1cc(O)nc(O)n1,Ellman,,,368 nM
C[N+](C)(C)CCCCCCCCCC[N+](C)(C)C,,,,17400 nM
C#CCNc1nc(NCCCC2CCN(Cc3ccccc3)CC2)c(C#N)cc1C#N,Ellman,,,1920 nM
C=CCn1c2cc(OC(=O)CCCCN3CCN(Cc4ccc(C(F)(F)F)cc4)CC3)ccc2c2ccnc(C)c21,Ellman,,,204 nM
CC(C)c1ccccc1OP(=O)(Oc1ccccc1C(C)C)Oc1ccccc1C(C)C,,liver microsomes,,> 20 µg/mL
Cc1ccc(S(=O)(=O)n2cc(Br)c(=O)[nH]c2=O)cc1,Ellman,,,137 nM
CC(C)(C)c1ccccc1OP(=O)(Oc1ccccc1C(C)(C)C)Oc1ccccc1C(C)(C)C,,liver microsomes,,> 20 µg/mL
C[C@@H]1CCCN1CCCCOc1ccc2occc(=O)c2c1,Ellman,,pH 7.4,48500 nM
